Results on 19 compounds are retold here after ChEMBL document CHEMBL1154181 (J Med Chem, 2009).

One experiment relates to Mus musculus. The experiment is described as follows: Antinociceptive activity against thermal nociception in po dosed CD1 mouse assessed as increase in latency period to elicit jumping or hind paw licking measured after 15 to 90 mins postdose by hot plate method. The class given is functional. A general note: Hot-plate and tail-flick tests time the reaction to a heat stimulus.
In the case of `CN1CC[C@]23c4c5ccc(O)c4O[C@H]2[C@@H](O)C=C[C@H]3[C@H]1C5` [MORPHINE], the ED50 was 6.9 mg/kg.

The test system of the next experiment is Mus musculus. Briefly: Antinociceptive activity against radiant heat-induced nociception in po dosed CD1 mouse assessed as increase in tail withdrawal latency measured after 15 to 120 mins postdose by tail flick test. The class given is functional. The method in brief:
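Male CD-1 mice, 25–30 g; oral dosing. Radiant heat focused 3–4 cm from tail tip of hand-restrained mice; tail withdrawal latency recorded, cutoff 15 s at 15 V. Baseline = mean of three readings 15 min apart; latency at 15–120 min.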
Regarding `CN1CC[C@]23c4c5ccc(O)c4O[C@H]2[C@@H](O)C=C[C@H]3[C@H]1C5` [MORPHINE], the ED50 is 3.5 mg/kg.

A further experiment deals with Mus musculus. The experiment is described as follows: Antinociceptive activity against radiant heat-induced nociception in icv dosed CD1 mouse assessed as increase in tail withdrawal latency measured after 15 to 120 mins postdose by tail flick test. It counts as functional. The method in brief: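 Male CD-1 mice anesthetized with ketamine-xylazine (80 + 10 mg/kg ip). Dosed into the right lateral ventricle (+2 mm ML, −0.3 mm AP to bregma, 2 mm depth). Tail flick with radiant heat, cut-off 15 s. Latency read at 15–120 min as %MPE.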
`C=Cc1c(C)nn(CCCN2CCN(c3cccc(Cl)c3)CC2)c(=O)c1N`: the ED50 is 23.7 µg.

Regarding `C=Cc1c(C)nn(CCCN2CCN(c3ccc(OC)cc3)CC2)c(=O)c1N`, the ED50 worked out at 12.6 µg.

As to `Cc1ccc(N2CCN(CCn3nc(-c4ccccc4)c(-c4csc(C)n4)c(N)c3=O)CC2)cc1`, the ED50 is 25.1 µg.

As to `Cc1ccc(N2CCN(CCCn3nc(C)ccc3=O)CC2)cc1`, the ED50 was 13.8 µg.

As for `C=Cc1c(C)nn(CCCN2CCN(c3cccc(C)c3)CC2)c(=O)c1N`, the ED50 amounted to 51.55 µg.

For `C=Cc1c(C)nn(CCCN2CCN(c3cccc(OC)c3)CC2)c(=O)c1N`, the ED50 came to 72.6 µg.

For `C=Cc1c(C)nn(CCCN2CCN(C)CC2)c(=O)c1N`, the ED50 amounted to 8.7 µg.

Take `C=Cc1c(C)nn(CCCN2CCC(C)CC2)c(=O)c1N`: the ED50 was found to be 26.4 µg.

With `CN1CC[C@]23c4c5ccc(O)c4O[C@H]2[C@@H](O)C=C[C@H]3[C@H]1C5` [MORPHINE], the ED50 turned out to be 1.1 µg.

For the compound `Cc1ccc(N2CCN(CCCn3cc(-c4ccncc4)cc(N)c3=O)CC2)cc1`, the ED50 is 7.6 µg.

Turning to `Cc1ccc(N2CCN(CCn3nc(C)c(-c4ccn[nH]4)c(N)c3=O)CC2)cc1`, the ED50 turned out to be 16.9 µg.

For `C=Cc1c(C)nn(CCN2CCN(c3ccc(C)cc3)CC2)c(=O)c1N`, the ED50 worked out at 26.1 µg.

As to `Cc1ccc(N2CCN(CCCn3nc(-c4ccccc4)c(-c4csc(C)n4)c(N)c3=O)CC2)cc1`, the ED50 was 48.3 µg.

For `C=Cc1c(C)nn(CCCN2CCN(c3ccc(Cl)cc3)CC2)c(=O)c1N`, the ED50 was 15.4 µg.

Regarding `Cc1ccc(N2CCN(CCCn3nc(C)cc(N)c3=O)CC2)cc1`, the ED50 was determined as 4.9 µg.

Consider `C=Cc1cnn(CCCN2CCN(c3ccc(C)cc3)CC2)c(=O)c1N`, for which the ED50 came out at 25.1 µg.

On to `C=Cc1sc(=O)n(CCCN2CCN(c3ccc(C)cc3)CC2)c1C`, for which the ED50 came to 5.1 µg.

For `C=Cc1c(C)nn(CCN2CCN(c3ccc(OC)cc3)CC2)c(=O)c1N`, the ED50 was determined as 11.9 µg.

For the compound `C=Cc1c(C)nn(C)c(=O)c1NCCN1CCN(c2ccc(C)cc2)CC1`, the ED50 was found to be 24.1 µg.
